CCR6 antagonist = CCR6 receptor antagonists, primary screen, cell-based, CHO-K1, luminescence, beta-arrestin, uHTS | CHO-K1 CCR6 PathHunter beta-arrestin, CCL20-stimulated | inhibition, % at 20 µM | hit rate 0.49% among 340,000;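 active = compounds whose inhibition of the agonist-driven luminescence signal at 20 µM reaches about 50%, limit read from the data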;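 also: cells stimulated with CCL20 at 14 nM final; plate controls were DMSO with CCL20 for no effect and DMSO without agonist for full effect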
iPSC survival up = enhancers of single-cell hiPSC survival, primary screen, ATPlite luminescence | survival enhancement, % at 20 µM | 100% = ROCK inhibitor wells, 0% = DMSO | hit rate 0.044% among 360,000; in the data active = survival enhancement above about 18%;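 also: cells exposed to compounds for 16 hours before the ATP read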
APJ antagonist = antagonists of human apelin receptor APJ, primary screen, CHO-K1 cells, beta-arrestin complementation, luminescence. P35414. inhibition, % at 20 µM. hit rate 0.32% among 330,000. AID 2521, 2010;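 active = inhibition above about 40% at 20 µM, limit read from the data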;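 also: cells challenged with 10 nM apelin-13 agonist together with compound; plate controls were apelin-13 plus DMSO wells for no effect and DMSO wells lacking apelin-13 for full effect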
APJ ag = agonists of human apelin receptor APJ, primary screen, CHO-K1 cells, PathHunter beta-arrestin, luminescence | AID 2520, 2010 | 0% DMSO wells, 100% apelin | P35414 | hit rate 0.11% among 330,000 | activation, % at 20 µM;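 active = activation more than six SD over the plate average, tested at 20 µM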;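 also: 0% = DMSO alone and 100% = apelin-13 at 10 nM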
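Assay system: CHO-K1 cells stably expressing ProLink-tagged human APJ and arrestin–beta-gal acceptor. Compound dosing: 20 µM single point, 1% DMSO. Times: 16-18 h seeding, 90 min dark compound exposure, 60 min detection. Detection: beta-gal luminescence. Evaluation: APJ–arrestin association signal. Controls: negative DMSO alone, positive Apelin-13 at 10 nM.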
CXCR6 inh = CXCR6 receptor inhibitors, primary screen, cell-based, beta-arrestin, luminescence, CHO-K1 PathHunter, 1536-well | inhibition, % at 20 µM | hit rate 0.36% among 360,000 | C-X-C chemokine receptor type 6 (Homo sapiens), O00574; in the data active = inhibition above about 34%, passing the limit was not always enough;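 also: antagonist mode with CXCL16 agonist at 10 nM final; 0% = 10 nM CXCL16 with DMSO and 100% = unstimulated wells without agonist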
Target sequence (O00574 whole entry, looked up): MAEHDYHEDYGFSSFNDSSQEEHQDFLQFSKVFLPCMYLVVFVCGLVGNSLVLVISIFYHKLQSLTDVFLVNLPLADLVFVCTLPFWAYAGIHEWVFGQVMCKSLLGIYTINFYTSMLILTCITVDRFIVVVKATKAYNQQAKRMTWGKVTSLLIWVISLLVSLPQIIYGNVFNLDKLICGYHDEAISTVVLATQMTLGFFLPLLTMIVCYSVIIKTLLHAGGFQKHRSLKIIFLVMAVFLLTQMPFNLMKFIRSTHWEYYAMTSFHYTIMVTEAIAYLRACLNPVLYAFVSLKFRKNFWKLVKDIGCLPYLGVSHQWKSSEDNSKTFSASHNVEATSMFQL
EBI2 block = EBI2 receptor antagonists, beta-arrestin recruitment, primary screen, cell-based, luminescence, 7a,25-OHC stimulation, uHTS. inhibition, % at 5 µM. hit rate 0.81% among 360,000. G-protein coupled receptor 183 (Homo sapiens), P32249. 7a,25-OHC stimulated. AID 651636, 2012; in the data active = inhibition above about 38%;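 also: enzyme fragment complementation signal reports receptor beta-arrestin coupling in cells; 0% = agonist plus DMSO wells and 100% = wells without agonist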
EBI2 conf = EBI2 antagonist hit retest, beta-arrestin, confirmation, cell-based, single concentration, luminescence, 7a,25-OHC stimulation | 7a,25-OHC antagonism | AID 651997, 2013 | hit rate 29% among 2,400 | inhibition, % at 5 µM | shares compounds with EBI2 block;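 active = inhibition of at least 50%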
EBI2 agonist = EBI2 agonist activity of antagonist hits, confirmation, counter-screen for EBI2 antagonist project, cell-based, single concentration, agonist mode, luminescence | shares compounds with EBI2 block | EBI2-expressing cells, 60 min; 0% vehicle, 100% 7α,25-dihydroxycholesterol control | activation, % at 5 µM | 2,400 tested, under 10 active;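 active = activation of at least 50%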
bGal counter = E. coli beta-galactosidase enzyme inhibition, confirmation, counter-screen for EBI2 antagonist project, biochemical, luminescence, single concentration; hit rate 1% among 2,400; shares compounds with EBI2 block; purified beta-galactosidase, luminescent Galacton Star, 15 min; inhibition, % at 5 µM;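 active = replicate-average signal at least 3 plate SD below neutral wells, shown as high inhibition, flagging enzyme-inhibiting false positives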;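 also: 0% = DMSO wells with enzyme and 100% = wells lacking enzyme; higher means stronger loss of beta-gal luminescence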
An asterisk follows results filed as active; . = not tested or not shown. A selection: hits, their analogues and other compounds. The true share with any hit is near 1.5%.

SMILES | CCR6 antagonist | iPSC survival up | APJ antagonist | APJ ag | CXCR6 inh | EBI2 block | EBI2 conf | EBI2 agonist | bGal counter
O=C(COC(=O)/C=C/c1cccc(Br)c1)NC1CCCCC1 | 4 | 0 | -1 | -3 | -6 | 3 | . | . | .
CCOc1ccc(CCN2C(=S)N([C@@H](CC(C)C)CN3CCC[C@@H]3CN3C(=S)NC[C@@H]3CC(C)C)C[C@@H]2Cc2ccc(O)cc2)cc1 | . | -1 | . | . | 10 | 47* | 23 | 0 | 4
O=C(/C=C/c1cccs1)N1CCC2(CC1)Oc1ccc(Cl)cc1C(=O)C21CC(c2cccnc2)=NO1 (stereo not drawn) | 19 | 0 | 0 | 13 | 4 | 66* | 18 | -1 | -12
O=C(/C=C/c1cccs1)N1CCN(c2ccc(F)cc2)CC1 | 22 | 0 | 17 | 2 | 5 | 55* | 36 | 1 | 7
O=C(c1cc(-c2cccs2)on1)N1CCN(C(c2ccccc2)c2ccccc2)CC1 | 15 | -2 | 21 | -4 | 10 | 88* | 84* | -1 | -9
COc1cc(/C=C2\SC(=S)N(NC(C)=O)C2=O)ccc1OC(=O)c1ccco1 | 47 | 1 | -13 | -7 | 27 | -23 | . | . | .
Cn1c(NCc2ccco2)nc2c1c(=O)n(Cc1ccc(Cl)c(Cl)c1)c(=O)n2C | 0 | 0 | -8 | 5 | 10 | 46* | 35 | 0 | 6
CC(=O)Nc1cc(-c2ccc(N(C)C)cc2)cn2c(-c3ccc(F)cc3)cnc12 | . | -2 | . | . | -4 | 54* | 54* | 0 | 5
CCOC(=O)CN(C(=O)CSc1nnc(CNc2ccc(C)cc2C)o1)c1ccccc1 | -18 | 2 | -8 | -2 | 0 | 45* | 21 | -2 | -10
Cc1ccc(/C=C/C(=O)N2CCN(S(=O)(=O)/C=C/c3ccccc3)CC2)o1 | 7 | 0 | -22 | -3 | 5 | 67* | 38 | 1 | 5
O=C(CN1CCN(c2ccc(Cl)cc2[N+](=O)[O-])CC1)N1CCOCC1 | -8 | 0 | -2 | 3 | -7 | 7 | . | . | .
COC(=O)c1ccc2[nH]c3c(c2c1)CC(C)CC3 (stereo not drawn) | -15 | 0 | 14 | 2 | -9 | 50* | 44 | -1 | -12
COC(=O)c1c(-c2ccsc2)sc2ccc(-c3cc(OC)c(OC)c(OC)c3)cc12 | 18 | -1 | 2 | -2 | 3 | 55* | 6 | -1 | -7
COc1ccc(C(=O)Cn2c(C(=O)/C=C/c3ccccc3)nc3ccccc32)cc1 | 30 | -2 | 3 | -3 | 23 | 53* | 47 | 0 | 6
COc1ccc(NC2CCCN(C(=O)c3ccc4[nH]c(C)c(C)c4c3)C2)cc1 (stereo not drawn) | 17 | 2 | 9 | -3 | -10 | 8 | . | . | .
CC(OC(=O)C1CC1)C(=O)Nc1cc(Cl)cc(Cl)c1 (stereo not drawn) | 1 | -3 | -3 | -6 | -8 | 2 | . | . | .
CCOC(=O)c1ccc(NC(=O)CCS(=O)(=O)Cc2ccccc2)cc1 | 7 | 1 | 13 | 7 | -4 | -4 | . | . | .
C[C@@H]1CN([C@@H](C)CO)C(=O)CCCn2nncc2CO[C@@H]1CN(C)S(=O)(=O)c1cccc(F)c1 | . | 0 | . | . | 4 | 64* | 32 | -1 | -14

Compound activity from PubChem BioAssay.
